The text below walks through data of ChEMBL document CHEMBL4007393 (J Med Chem, 2017).

Data set [1] can be described thus: Kinetic solubility of the compound in water after 30 mins by nephelometric analysis. Format: physicochemical. Conditions: read-out: Kinetic_solubility. The method, boiled down: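 DMSO stock diluted into water to 1% final DMSO and left at ambient temperature for 30 min. Solubility range read by nephelometry.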
The nature of data set [2]: Plasma concentration in FVB mouse at 30 mg/kg, administered through oral gavage as single dose measured after 48 hrs post dose by LC-MS analysis. The format is ADME, organism-based. The method, boiled down: (§1)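 Non-infected mice given one oral gavage dose of 30 mg/kg as an aqueous suspension. Terminal cardiac blood taken under isoflurane, centrifuged at 4 °C, plasma stored at -20 °C. Plasma proteins precipitated with acetonitrile (2:1 or 3:1), supernatant run by LC/MS with diazepam internal standard against a blank mouse plasma calibration curve. PK parameters calculated noncompartmentally.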

Data set [3] is described as follows: Cmax in FVB mouse at 30 mg/kg, administered through oral gavage as single dose by LC-MS analysis. On the set-up: dose 30 mg/kg, route oral. Format: ADME, organism-based. Conditions: in vivo. The method, boiled down:
as §1

A short description of data set [4]: AUC (0 to infinity) in FVB mouse at 30 mg/kg, administered through oral gavage as single dose by LC-MS analysis. On the set-up: dose 30 mg/kg, time infinity, route oral. The format is ADME, organism-based. Conditions: in vivo. Summed up:
as §1

In data set [5] the test system is Rattus norvegicus. Put plainly: Drug accumulation in rat at 100 to 300 mg/kg, po administered every third day for 5 doses measured after 2 weeks relative to control. The format is ADME, organism-based. Conditions: in vivo, 336 h. The method, boiled down:
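Male rats were given oral gavage doses of 100 or 300 mg/kg every third day for five doses, alongside a vehicle group. The vehicle was the same formulation used for the mouse efficacy studies. Plasma concentrations were followed over the dosing period to assess accumulation, together with general condition, body weight, biochemistry and histopathology.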

A short description of data set [6]: Plasma concentration in rat at 100 mg/kg, po administered every third day for 5 doses measured after 2 weeks. The format is ADME, organism-based. The method, boiled down: (§2)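 Male rats dosed by oral gavage at 100 or 300 mg/kg every third day for 5 doses, in the same vehicle as the mouse efficacy and exposure studies; vehicle controls included. Endpoints: general condition, body weight, clinical biochemistry, histopathology, mortality and plasma concentrations.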

Data set [7] can be described thus: Plasma concentration in rat at 300 mg/kg, po administered every third day for 5 doses measured after 2 weeks. Format: ADME, organism-based. Summed up: as §2

Values after ≈ are worked out from the molar mass of the structure shown.

The term Cmax denotes the peak of the concentration-time curve. One may read the AUC(0-inf) as total exposure, with the tail of the curve extrapolated. Low values mean low exposure, high ones high exposure.

Turning to `N[C@H]1CC[C@@H](Oc2ccc([C@H]3CC[C@]4(CC3)OOC3(O4)C4CC5CC(C4)CC3C5)cc2)CC1` (stereo partly drawn), the solubility kinetic at 0.5 h in data set [1] lay within 0.025 to 0.05 mg/mL (≈ 55.1 to 110 µM). The concentration at 48 h in data set [2] is 0.145 µM. The same molecule displayed a Cmax in data set [3] of 1.17 µM. In data set [4], this molecule returned an AUC(0-inf) of 29.5 µM·h. Also, the fold change (FC) in data set [5] was 1 to 4.
As to `c1cc([C@H]2CC[C@]3(CC2)OO[C@]2(O3)C3CC4CC(C3)CC2C4)ccc1OCCN1CCOCC1` [ARTEFENOMEL], in data set [1], the solubility kinetic at 0.5 h was below 0.0016 mg/mL. The concentration at 48 h in data set [2] was 0.132 µM. In addition, the values for the concentration at 336 h in data set [6] and in data set [7] were 4.6 µg/mL and 6.3 µg/mL, respectively. Further, the highest level in data set [3] (Cmax) was 3.8 µM. Further, in data set [4], the AUC(0-inf) was 38.7 µM·h.
As for `CC(C)(N)CCOc1ccc([C@H]2CC[C@]3(CC2)OOC2(O3)C3CC4CC(C3)CC2C4)cc1` (stereo partly drawn), in data set [1], the solubility kinetic at 0.5 h is 0.05 to 0.1 mg/mL (≈ 113 to 226 µM). Besides, the concentration at 48 h in data set [2] worked out at 0.0892 µM. The molecule also had a Cmax in data set [3] of 1.05 µM. Moreover, in data set [4], the AUC(0-inf) stood at 27.8 µM·h. This molecule registered a fold change (FC) in data set [5] of 1 to 4.
As for `c1cc([C@H]2CC[C@]3(CC2)OOC2(O3)C3CC4CC(C3)CC2C4)ccc1OC1CCNCC1` (stereo partly drawn), the solubility kinetic at 0.5 h in data set [1] is above 0.1 mg/mL. The concentration at 48 h in data set [2] came out at 0.0494 µM. The same molecule had a peak concentration (Cmax) in data set [3] of 0.81 µM. Besides, in data set [4], the AUC(0-inf) was 16.4 µM·h.
Turning to `c1cc([C@H]2CC[C@]3(CC2)OOC2(O3)C3CC4CC(C3)CC2C4)ccc1OCCC1CCNCC1` (stereo partly drawn), the solubility kinetic at 0.5 h in data set [1] was above 0.1 mg/mL. The same molecule returned a concentration at 48 h in data set [2] of 0.192 µM. In data set [3], this molecule registered a Cmax of 1.19 µM. Further, the AUC(0-inf) in data set [4] turned out to be 34.1 µM·h.
`CC1(C)CC(O)(COc2ccc([C@H]3CC[C@]4(CC3)OOC3(O4)C4CC5CC(C4)CC3C5)cc2)CC(C)(C)N1` (stereo partly drawn): in data set [1], the solubility kinetic at 0.5 h is above 0.1 mg/mL. This molecule also gave a concentration at 48 h in data set [2] of 0.122 µM. The Cmax in data set [3] stood at 1 µM. The molecule further yielded an AUC(0-inf) in data set [4] of 32.9 µM·h.
As to `CC(C)(O)CNCCCOc1ccc([C@H]2CC[C@]3(CC2)OOC2(O3)C3CC4CC(C3)CC2C4)cc1` (stereo partly drawn), the solubility kinetic at 0.5 h in data set [1] is above 0.1 mg/mL. The concentration at 48 h in data set [2] turned out to be 0.036 µM. Further, the Cmax in data set [3] amounted to 1.21 µM. In data set [4], this molecule displayed an AUC(0-inf) of 22.8 µM·h. This molecule came in with a concentration at 336 h in data set [7] above 1.9 µg/mL.
`c1cc([C@H]2CC[C@]3(CC2)OOC2(O3)C3CC4CC(C3)CC2C4)ccc1OCCOC1CCNCC1` (stereo partly drawn): the solubility kinetic at 0.5 h in data set [1] was 0.05 to 0.1 mg/mL (≈ 103 to 207 µM). The molecule also came in with a concentration at 48 h in data set [2] of 0.0976 µM. Moreover, in data set [3], the concentration peaked (Cmax) at 0.633 µM. Besides, the AUC(0-inf) in data set [4] was found to be 19 µM·h.
As for `NCCOc1ccc([C@H]2CC[C@]3(CC2)OOC2(O3)C3CC4CC(C3)CC2C4)cc1` (stereo partly drawn), in data set [1], the solubility kinetic at 0.5 h is above 0.1 mg/mL. This molecule yielded a concentration at 48 h in data set [2] of 0.00473 µM. Also, the Cmax in data set [3] was determined as 0.287 µM. This molecule displayed an AUC(0-inf) in data set [4] of 3.42 µM·h. In data set [5], this molecule gave a fold change (FC) of 1 to 4.
Regarding `c1cc([C@H]2CC[C@]3(CC2)OOC2(O3)C3CC4CC(C3)CC2C4)ccc1OCCN1CC2(COC2)C1` (stereo partly drawn), the solubility kinetic at 0.5 h in data set [1] was 0.05 to 0.1 mg/mL (≈ 104 to 208 µM).
On to `CC(C)(N)CNC(=O)C[C@H]1CC[C@]2(CC1)OOC1(O2)C2CC3CC(C2)CC1C3` (stereo partly drawn), for which, in data set [1], the solubility kinetic at 0.5 h was above 0.1 mg/mL. The same molecule displayed a concentration at 48 h in data set [2] below 0.001 µM. In data set [3], this molecule displayed a Cmax of 0.776 µM. The AUC(0-inf) in data set [4] is 2.61 µM·h.
`c1cc([C@H]2CC[C@]3(CC2)OOC2(O3)C3CC4CC(C3)CC2C4)ccc1CN1CCOCC1` (stereo partly drawn): the solubility kinetic at 0.5 h in data set [1] was 0.0016 to 0.0031 mg/mL (≈ 3.64 to 7.05 µM).
Regarding `[O-][S+]1CCN(CCCOc2ccc([C@H]3CC[C@]4(CC3)OOC3(O4)C4CC5CC(C4)CC3C5)cc2)CC1` (stereo partly drawn), in data set [1], the solubility kinetic at 0.5 h is below 0.0016 mg/mL. This molecule also showed a concentration at 336 h in data set [7] of 1 to 2 µg/mL.
For the molecule `c1ccc([C@H]2CC[C@]3(CC2)OOC2(O3)C3CC4CC(C3)CC2C4)c(OCCN2CCOCC2)c1` (stereo partly drawn), the solubility kinetic at 0.5 h in data set [1] lay in the range of 0.0031 to 0.0063 mg/mL (≈ 6.6 to 13.4 µM).
`NC1CCN(S(=O)(=O)c2ccc([C@H]3CC[C@]4(CC3)OOC3(O4)C4CC5CC(C4)CC3C5)cc2)CC1` (stereo partly drawn): the solubility kinetic at 0.5 h in data set [1] is 0.0125 to 0.025 mg/mL (≈ 24.9 to 49.7 µM).
The same measure, in the same setting: then `c1cc([C@H]2CC[C@]3(CC2)OOC2(O3)C3CC4CC(C3)CC2C4)ccc1OCCN1CCC1` (stereo partly drawn), with above 0.1 mg/mL.
Same read-out and setting: then `CS(=O)(=O)N1CCN(CCCOc2ccc([C@H]3CC[C@]4(CC3)OOC3(O4)C4CC5CC(C4)CC3C5)cc2)CC1` (stereo partly drawn), with below 0.0016 mg/mL.
For the molecule `c1cc([C@H]2CC[C@]3(CC2)OOC2(O3)C3CC4CC(C3)CC2C4)ccc1OCCN1CCNCC1` (stereo partly drawn), the solubility kinetic at 0.5 h in data set [1] was above 0.1 mg/mL. In data set [2], the concentration at 48 h worked out at 0.0239 µM. Further, the Cmax in data set [3] worked out at 0.752 µM. The molecule further returned an AUC(0-inf) in data set [4] of 16.8 µM·h.
Consider `O=C(c1ccc([C@H]2CC[C@]3(CC2)OOC2(O3)C3CC4CC(C3)CC2C4)cc1)N1CCNCC1` (stereo partly drawn), for which, in data set [1], the solubility kinetic at 0.5 h is above 0.1 mg/mL.
`O[C@H]1CC[C@H](NCCCOc2ccc([C@H]3CC[C@]4(CC3)OOC3(O4)C4CC5CC(C4)CC3C5)cc2)CC1` (stereo partly drawn): the solubility kinetic at 0.5 h in data set [1] was above 0.1 mg/mL. Further, the concentration at 48 h in data set [2] stood at 0.0265 µM. In data set [3], this molecule gave a Cmax of 0.721 µM. The AUC(0-inf) in data set [4] is 12.8 µM·h.
Regarding `c1cc([C@H]2CC[C@]3(CC2)OOC2(O3)C3CC4CC(C3)CC2C4)ccc1OCCN1CCCOCC1` (stereo partly drawn), the solubility kinetic at 0.5 h in data set [1] fell in the range of 0.0031 to 0.0063 mg/mL (≈ 6.41 to 13 µM). The molecule further came in with a concentration at 48 h in data set [2] of 0.0132 µM. In addition, the Cmax in data set [3] is 2.61 µM. Besides, in data set [4], the AUC(0-inf) turned out to be 16.8 µM·h.
For the molecule `c1cc([C@H]2CC[C@]3(CC2)OOC2(O3)C3CC4CC(C3)CC2C4)ccc1OCCN1CCCCC1` (stereo partly drawn), the solubility kinetic at 0.5 h in data set [1] is 0.0063 to 0.0125 mg/mL (≈ 13.5 to 26.7 µM).
Same read-out and setting: then `c1cc([C@H]2CC[C@]3(CC2)OOC2(O3)C3CC4CC(C3)CC2C4)ccc1OCCCN1CCOCC1` (stereo partly drawn), with 0.0016 to 0.0031 mg/mL (≈ 3.31 to 6.41 µM).
Regarding `NCCCCOc1ccc([C@H]2CC[C@]3(CC2)OOC2(O3)C3CC4CC(C3)CC2C4)cc1` (stereo partly drawn), in data set [1], the solubility kinetic at 0.5 h was in the range of 0.05 to 0.1 mg/mL (≈ 117 to 234 µM). In data set [2], the concentration at 48 h came out at 0.0234 µM. This molecule returned a Cmax in data set [3] of 0.37 µM. The molecule also yielded an AUC(0-inf) in data set [4] of 11 µM·h.
Taken in the same sequence, the figures for `CC(C)(CN)Oc1ccc([C@H]2CC[C@]3(CC2)OOC2(O3)C3CC4CC(C3)CC2C4)cc1` (stereo partly drawn) were above 0.1 mg/mL, 0.00797 µM, 0.529 µM and 11.3 µM·h.
As for `FC1(F)C2CC3CC1CC(C2)C31OO[C@]2(CC[C@@H](c3ccc(OCCN4CCOCC4)cc3)CC2)O1` (stereo partly drawn), the solubility kinetic at 0.5 h in data set [1] fell in the range of 0.0016 to 0.0031 mg/mL (≈ 3.16 to 6.13 µM).
Regarding `NCCCOc1ccc([C@H]2CC[C@]3(CC2)OOC2(O3)C3CC4CC(C3)CC2C4)cc1` (stereo partly drawn), in data set [5], the fold change (FC) fell in the range of 1 to 4.
As to `c1cc([C@H]2CC[C@]3(CC2)OOC2(O3)C3CC4CC(C3)CC2C4)ccc1OCC1CCNCC1` (stereo partly drawn), the solubility kinetic at 0.5 h in data set [1] lay within 0.0125 to 0.025 mg/mL (≈ 27.6 to 55.1 µM). In data set [2], this molecule returned a concentration at 48 h of 0.0179 µM. The Cmax in data set [3] is 0.465 µM. Also, in data set [4], the AUC(0-inf) came to 8.9 µM·h.
For `CC(C)(O)CN1CCC(Oc2ccc([C@H]3CC[C@]4(CC3)OOC3(O4)C4CC5CC(C4)CC3C5)cc2)CC1` (stereo partly drawn), in data set [1], the solubility kinetic at 0.5 h lay within 0.0016 to 0.0031 mg/mL (≈ 3.13 to 6.06 µM). For the same molecule, the concentration at 48 h in data set [2] was 0.0227 µM. Also, the peak level in data set [3] (Cmax) was 1.81 µM. This molecule returned an AUC(0-inf) in data set [4] of 27.7 µM·h. The concentration at 336 h in data set [7] was 1 to 2 µg/mL.
